Hits are enriched below; roughly 2.6% of the tested compounds scored in any of these assays.
S100A4 MyoIIA – blocks human S100A4 binding to myosin IIA peptide | P26447 | AID 652163 | inhibition, % at 10.7 µM | actives 0.14% (n = 360,000) | S100A4/TAMRA-MyoIIA peptide fluorescence polarization;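 active = mean inhibition of at least 70% across replicates, with every replicate also reaching that level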
Target sequence (P26447 whole entry, looked up): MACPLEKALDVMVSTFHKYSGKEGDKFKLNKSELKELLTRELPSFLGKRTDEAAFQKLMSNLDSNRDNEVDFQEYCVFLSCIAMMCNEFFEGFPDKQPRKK
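incubation = readout 5 min after mixing, signal stable up to 60 min | system = S100A4 monomer protein | buffer or medium = HEPES pH 7.2 with CaCl2, KCl, NaCl, DTT, Triton | benchmarks = neutral control DMSO, positive control TFP | also added = fluorescent myosin IIA peptide, 5 nM | compound dosing = one concentration per compound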
Vif inh – inhibitors of HIV Vif; actives 0.35% (n = 340,000); HEK293T cells, Vif self-association by quenched fluorescence, imaging, 24 h; inhibition, % at 7.49 µM; in the data active = inhibition above about 50%, passing the limit was not always enough
Env fusion inh – HIV envelope-mediated fusion inhibition; HeLa-JRFL Env/CEM21 cell fusion, luciferase; inhibition, % at 12.3 µM; actives 1.1% (n = 360,000); AID 651610;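 active = mean replicate inhibition score of at least 50 and every replicate individually at or above 50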
miR-122 sensor – inhibitors of miR-122 in Huh7 cells | AID 602342 | Huh7 miR-122 Renilla luciferase sensor, 48 h; neutral wells = 0, positive control = 100 | actives 0.3% (n = 340,000) | activation (reporter increase), % at 12.5 µM;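 active = mean replicate activation score at least 90 and every replicate individually at or above 90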;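 note: higher luciferase means less miR-122 activity so hits act as miR-122 inhibitors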
Ecoli rRNA inh – inhibits bacterial ribosomal RNA function over humanized ribosomes; E. coli WT GFP vs humanized-ribosome RFP mutants, fluorescence, 24 h; active compounds read low; DMSO median 0, no signal -100; GFP signal change (wild-type ribosome), % (test concentration not listed); actives 1.6% (n = 350,000); AID 720706;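 active = significant combined selectivity score with lowered wild-type GFP, culture density cut under 30%, mutant RFP and density less affected; inactive = any of these conditions unmet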
FN deposition inh – fibronectin deposition inhibition; actives 0.086% (n = 350,000); inhibition, % at 12.6 µM; AID 743247; AH1F fibroblasts, Alexa488-fibronectin deposition fluorescence, overnight;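 active = mean inhibition across replicates of 30% or more, regardless of how many single replicates reach that level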
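Measured by – fluorescence 485/525 nm · System – AH1F fibroblast monolayer, labelled fibronectin deposition · Amount – 10000 cells per well · Buffer or medium – serum-reduced DMEM (2% serum) · Doses – single dose, pinned · Also added – fluorescent fibronectin at 24 nM final · Schedule – 1 h cell attachment, overnight exposure to compound and label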
Of the large screens only hits and unclear results are named; the others gave an inactive call; ! = not active in a repeat; [ ] = dose if it differs, or a comment.

C[C@H]1CN([C@@H](C)CO)C(=O)c2cccc(NS(C)(=O)=O)c2O[C@H]1CN(C)Cc1ccc(Cl)c(Cl)c1	none (no result: Vif inh, FN deposition inh)
COc1ccc(OC)c(Nc2cc(C)nc3nc(C)nn23)c1	miR-122 sensor 106.8
CC(C)C[C@@H](COCc1cccc(Cl)c1)N1CCN(C(=O)c2cccc(C(F)(F)F)c2)CCC1=O	Env fusion inh 58 (no result: Vif inh, miR-122 sensor)
O=C(NC(=S)Nc1cc([N+](=O)[O-])ccc1O)c1ccc2c(c1)OCO2	none (no result: Env fusion inh, miR-122 sensor)
COc1ccc([C@H]2CC(=O)C=C(c3ccc4c(c3)OCCO4)C2)cc1	Ecoli rRNA inh -20.5
COc1cccc(S(=O)(=O)N(C)C[C@@H]2Oc3ncc(C#CCN(C)C)cc3C(=O)N([C@@H](C)CO)C[C@@H]2C)c1	none (no result: Vif inh, FN deposition inh)
C[C@H]1CN([C@@H](C)CO)C(=O)Cc2cc(NC(=O)C3CC3)ccc2O[C@@H]1CN(C)C(=O)Nc1cccc2ccccc12	none (no result: Vif inh, FN deposition inh)
CC(C)C(=O)Nc1ccc2c(c1)C(=O)N(C)[C@H]1CC[C@H](CC(=O)N[C@@H](C)c3ccccc3)O[C@H]1CO2	none (no result: S100A4 MyoIIA, Vif inh)
C[C@@H]1CN([C@@H](C)CO)C(=O)Cc2cc(NC(=O)C3CC3)ccc2O[C@H]1CN(C)Cc1ccc(Cl)c(Cl)c1	none (no result: Vif inh, FN deposition inh)
CCCNC(=O)C[C@H]1CC[C@@H]2[C@H](COc3ccc(NS(=O)(=O)c4ccccc4C)cc3C(=O)N2C)O1	none (no result: Vif inh)
O=C(Cc1ccccn1)N[C@@H]1CC[C@@H](CCNS(=O)(=O)c2cccc(F)c2)O[C@H]1CO	S100A4 MyoIIA 132 (no result: Vif inh)
CNC[C@H]1Oc2c(NC(=O)C3CCOCC3)cccc2C(=O)N([C@@H](C)CO)C[C@@H]1C	none (no result: Vif inh)
Cc1cccc(S(=O)(=O)C(C#N)c2nc3ccccc3nc2N2CCCC2)c1 (stereo not given)	miR-122 sensor 118.6 (no result: S100A4 MyoIIA, Env fusion inh, Ecoli rRNA inh, FN deposition inh)
Cc1cc(NC(=O)CSc2ncc(CO)n2Cc2ccc(F)cc2)no1	none
O=C(COc1ccc2c(c1)CCC2)NCc1ccc(Cl)cc1	Ecoli rRNA inh -30 (no result: miR-122 sensor)
COc1cc(OC)cc(C(=O)O/N=C(\N)c2ccccn2)c1	none (no result: Ecoli rRNA inh)
CCn1c(SCC(=O)NCCc2ccc(OC)c(OC)c2)nc2c([nH]c3ccccc32)c1=O	Env fusion inh 70
N#C/C(=N\Nc1cccc(F)c1)C(=O)C1CC1	Ecoli rRNA inh -25 (no result: miR-122 sensor)
CC(=O)Nc1ccc(C(=O)CCl)cc1	S100A4 MyoIIA 94 (no result: Env fusion inh, FN deposition inh)
COC(=O)c1c(-c2ccsc2)sc2ccc(-c3cc(OC)c(OC)c(OC)c3)cc12	Env fusion inh 59.2 (no result: miR-122 sensor)
Cc1noc(C)c1NC(=O)N(C)C[C@@H]1OCCCC[C@@H](C)Oc2ccc(NC(=O)Nc3cccc4ccccc34)cc2C(=O)N([C@@H](C)CO)C[C@@H]1C	none (no result: Vif inh, Env fusion inh, miR-122 sensor, Ecoli rRNA inh, FN deposition inh)
COC(=O)C1=C(C)N(Cc2ccc(C(F)(F)F)cc2)C(=NCc2ccccc2)NC1c1ccc(Cl)cc1 (stereo not given)	Ecoli rRNA inh -42 (no result: Vif inh, miR-122 sensor)
Cc1ccc(S(=O)(=O)N(C)C)cc1NC(=O)COC(=O)/C=C/c1ccc2c(c1)OCO2	none
O=C1c2ccccc2C(c2nnnn2Cc2ccccc2)N1CCc1ccc(O)cc1 (stereo not given)	Ecoli rRNA inh -28 (no result: Vif inh, miR-122 sensor)
N#Cc1c(OCC(=O)c2ccccc2)nc2c(c1-c1ccco1)CCc1ccccc1-2	none (no result: S100A4 MyoIIA, Ecoli rRNA inh, FN deposition inh)
Cc1ccc(NS(=O)(=O)c2cc(C(=O)O)ccc2Cl)cc1	none (no result: S100A4 MyoIIA, Env fusion inh, Ecoli rRNA inh, FN deposition inh)
C[C@H]1CN([C@@H](C)CO)C(=O)c2ccccc2-c2ccccc2CO[C@@H]1CN(C)Cc1cccc(F)c1	none (no result: S100A4 MyoIIA, Vif inh, Env fusion inh, miR-122 sensor)
CN1CCN(c2ccc([N+](=O)[O-])cc2C(=O)c2ccc(Br)cc2)CC1	none (no result: S100A4 MyoIIA, Ecoli rRNA inh)
Cc1nn(-c2ccc(F)cc2)c2nc(N)c(C#N)c(-c3ccc(O)c(O)c3)c12	Ecoli rRNA inh -18
CC(C)n1nnnc1C1c2ccccc2C(=O)N1Cc1cccs1 (stereo not given)	none (no result: Vif inh, miR-122 sensor)
CCc1ccc(NS(=O)(=O)c2cc(OC)ccc2OC)cc1	miR-122 sensor 140 (no result: Env fusion inh, FN deposition inh)
CC(C)(C)C1CCC(OC(=O)C[N+]2(C)CCCC2)CC1 (stereo not given)	none (no result: miR-122 sensor)
O=C(C[C@H]1C[C@@H]2c3cc(NC(=O)C4CCOCC4)ccc3O[C@@H]2[C@H](CO)O1)NCCN1CCCCC1	S100A4 MyoIIA 114.9 (no result: Vif inh)
C[C@@H]1CN([C@H](C)CO)S(=O)(=O)c2ccc(C#CC3CC3)cc2O[C@@H]1CN(C)Cc1ccc(F)cc1	none (no result: Vif inh)
O=C(CSc1nc(-c2ccccc2)c(-c2ccccc2)[nH]1)NCc1ccco1	Env fusion inh 70 (no result: S100A4 MyoIIA, Ecoli rRNA inh)
Cc1ccc(NC2=C/C(=N\S(=O)(=O)c3cccs3)c3ccccc3C2=O)c(C)c1	none (no result: S100A4 MyoIIA, Env fusion inh, Ecoli rRNA inh, FN deposition inh)
CCc1c(C)nc2ncnn2c1NCCc1ccc(OC)cc1	Ecoli rRNA inh -27.0 (no result: Vif inh, Env fusion inh, FN deposition inh)
COc1cc(CNc2ccc(N3CCN(C(C)=O)CC3)cc2)ccc1OCc1ccc(F)cc1	Ecoli rRNA inh -27
CC1CCN(CCCn2c(SCC(=O)Nc3ccccc3Cl)nc3ccccc3c2=O)CC1	Ecoli rRNA inh -33.0 (no result: miR-122 sensor, FN deposition inh)
COc1ccc2c(c1OC)C(=O)OC2Nc1nc(-c2cc3cc(Br)ccc3oc2=O)cs1 (stereo not given)	Ecoli rRNA inh -26

Bioassay records: PubChem BioAssay, Broad Institute
